In ChEMBL document CHEMBL5661979, “Pharmacological inhibition of BMK1 suppresses tumor growth through promyelocytic leukemia protein” (Cancer Cell, 2010) one finds IC50 and inhibition data, which are given here for 1 compound.

In assay [1] the target is Interleukin-1 receptor-associated kinase 4 (Homo sapiens, UniProt Q9NWZ3). In words: Inhibition of IRAK4 in human HeLa cells lysate pre incubated for 15 mins followed by ATP acyl phosphate probe addition and measured after 10 mins by LC-MS/MS analysis. It is filed as subcellular.
The target of assay [2] is Serine/threonine-protein kinase TAO2 (Homo sapiens, UniProt Q9UL54). Kind of assay: Inhibition of TAO2 in human HeLa cells lysate pre incubated for 15 mins followed by ATP acyl phosphate probe addition and measured after 10 mins by LC-MS/MS analysis. It is filed as subcellular.
The target in assay [3] is Macrophage-stimulating protein receptor (Homo sapiens, UniProt Q04912). In words: Inhibition of RON in human HeLa cells lysate pre incubated for 15 mins followed by ADP acyl phosphate probe addition and measured after 10 mins by LC-MS/MS analysis. It counts as subcellular.
For assay [4], the target named is STE20-like serine/threonine-protein kinase (Homo sapiens, UniProt Q9H2G2). In words: Inhibition of SLK in human HeLa cells lysate pre incubated for 15 mins followed by ADP acyl phosphate probe addition and measured after 10 mins by LC-MS/MS analysis. It counts as subcellular.
Assay [5] has as its target Calcium/calmodulin-dependent protein kinase kinase 1 (Homo sapiens, UniProt Q8N5S9). In words: Inhibition of CAMKK1 in human HeLa cells lysate at 50 uM pre incubated for 15 mins followed by ADP acyl phosphate probe addition and measured after 10 mins by LC-MS/MS analysis relative to control. It is filed as subcellular. Particulars: time 25.0 min. The method, boiled down:
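KiNativ profiling in HeLa lysate (5 mg/mL total protein). Lysate incubated 15 min with inhibitor at 50, 10, 2, 0.8 or 0 μM. ATP or ADP acylphosphate probe then added (5 μM final) and reacted 10 min. Reaction stopped with urea and analysed by targeted MS, using up to four fragment ions per kinase peptide-probe conjugate. % inhibition taken against untreated lysate. Run in duplicate.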

The target in assay [6] is Interferon-induced, double-stranded RNA-activated protein kinase (Homo sapiens, UniProt P19525). Kind of assay: Inhibition of PKR in human HeLa cells lysate at 50 uM pre incubated for 15 mins followed by ADP acyl phosphate probe addition and measured after 10 mins by LC-MS/MS analysis relative to control. As to conditions: time 25.0 min. It is filed as subcellular.
For assay [7], the target named is Ribosomal protein S6 kinase alpha-3 (Homo sapiens, UniProt P51812). In words: Inhibition of RSK2 domain 2 in human HeLa cells lysate at 10 uM pre incubated for 15 mins followed by ADP acyl phosphate probe addition and measured after 10 mins by LC-MS/MS analysis relative to control. It counts as subcellular. As to conditions: time 25.0 min.
The target of assay [8] is Serine/threonine-protein kinase tousled-like 2 (Homo sapiens, UniProt Q86UE8). In words: Inhibition of TLK2 in human HeLa cells lysate at 2 uM pre incubated for 15 mins followed by ADP acyl phosphate probe addition and measured after 10 mins by LC-MS/MS analysis relative to control. It counts as subcellular. As to conditions: time 25.0 min.
Assay [9] deals with T1, Phosphatidylinositol 5-phosphate 4-kinase type-2 alpha (Homo sapiens) (UniProt P48426).
T1 sequence (whole entry): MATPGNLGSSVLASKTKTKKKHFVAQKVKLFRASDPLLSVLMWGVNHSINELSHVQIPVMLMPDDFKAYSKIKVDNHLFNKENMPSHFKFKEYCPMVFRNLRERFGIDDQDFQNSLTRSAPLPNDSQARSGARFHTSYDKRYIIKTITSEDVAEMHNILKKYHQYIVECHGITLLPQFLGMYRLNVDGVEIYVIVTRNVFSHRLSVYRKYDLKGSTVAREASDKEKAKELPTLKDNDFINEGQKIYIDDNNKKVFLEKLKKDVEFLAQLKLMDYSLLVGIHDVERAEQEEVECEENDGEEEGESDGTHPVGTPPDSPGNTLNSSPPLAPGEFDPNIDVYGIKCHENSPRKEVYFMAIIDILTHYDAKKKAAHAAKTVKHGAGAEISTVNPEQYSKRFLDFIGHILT
Kind of assay: Inhibition of PIP5K2A in human HeLa cells lysate at 50 uM pre incubated for 15 mins followed by ATP acyl phosphate probe addition and measured after 10 mins by LC-MS/MS analysis relative to control. Particulars: time 25.0 min. It is filed as subcellular.

Assay [10] addresses Mitogen-activated protein kinase kinase kinase 11 (Homo sapiens, UniProt Q16584). Kind of assay: Inhibition of MLK3 in human HeLa cells lysate at 50 uM pre incubated for 15 mins followed by ATP acyl phosphate probe addition and measured after 10 mins by LC-MS/MS analysis relative to control. Particulars: time 25.0 min. It is filed as subcellular.
Assay [11] can be described thus: Inhibition of KHS1/2 in human HeLa cells lysate at 10 uM pre incubated for 15 mins followed by ATP acyl phosphate probe addition and measured after 10 mins by LC-MS/MS analysis relative to control. Particulars: 25 min, condition cancer.
Assay [12] has as its target Interleukin-1 receptor-associated kinase 1 (Homo sapiens, UniProt P51617). Kind of assay: Inhibition of IRAK1 in human HeLa cells lysate at 10 uM pre incubated for 15 mins followed by ATP acyl phosphate probe addition and measured after 10 mins by LC-MS/MS analysis relative to control. It is filed as subcellular. Particulars: time 25.0 min.
The target in assay [13] is Serine/threonine-protein kinase WNK1 (Homo sapiens, UniProt Q9H4A3). Kind of assay: Inhibition of Wnk1 in human HeLa cells lysate at 10 uM pre incubated for 15 mins followed by ATP acyl phosphate probe addition and measured after 10 mins by LC-MS/MS analysis relative to control. It is filed as subcellular. As to conditions: time 25.0 min.
Assay [14] deals with T2, Dual specificity mitogen-activated protein kinase kinase 6 (Homo sapiens) (UniProt P52564).
T2 sequence (whole entry): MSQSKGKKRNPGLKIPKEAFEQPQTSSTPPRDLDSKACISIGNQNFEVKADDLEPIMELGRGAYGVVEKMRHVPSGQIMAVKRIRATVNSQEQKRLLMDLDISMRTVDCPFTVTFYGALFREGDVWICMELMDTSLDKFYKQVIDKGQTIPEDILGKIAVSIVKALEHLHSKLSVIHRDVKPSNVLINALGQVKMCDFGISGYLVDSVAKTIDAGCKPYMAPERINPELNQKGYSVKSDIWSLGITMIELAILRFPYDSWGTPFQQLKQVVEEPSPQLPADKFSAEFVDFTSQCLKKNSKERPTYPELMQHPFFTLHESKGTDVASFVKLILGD
In words: Inhibition of MAP2K6 in human HeLa cells lysate at 10 uM pre incubated for 15 mins followed by ATP acyl phosphate probe addition and measured after 10 mins by LC-MS/MS analysis relative to control. It is filed as subcellular. Particulars: time 25.0 min.

Assay [15] addresses Ribosomal protein S6 kinase alpha-1 (Homo sapiens, UniProt Q15418). Kind of assay: Inhibition of RSK1 domain 2 in human HeLa cells lysate at 2 uM pre incubated for 15 mins followed by ATP acyl phosphate probe addition and measured after 10 mins by LC-MS/MS analysis relative to control. It is filed as subcellular. Particulars: time 25.0 min.
A short description of assay [16]: Inhibition of SRC/FYN/YES in human HeLa cells lysate at 2 uM pre incubated for 15 mins followed by ATP acyl phosphate probe addition and measured after 10 mins by LC-MS/MS analysis relative to control. Particulars: 25 min, condition cancer.

Each structure is given as a SMILES string.

Serine/threonine-protein kinase tousled-like 2, sequence (Q86UE8 whole entry, looked up): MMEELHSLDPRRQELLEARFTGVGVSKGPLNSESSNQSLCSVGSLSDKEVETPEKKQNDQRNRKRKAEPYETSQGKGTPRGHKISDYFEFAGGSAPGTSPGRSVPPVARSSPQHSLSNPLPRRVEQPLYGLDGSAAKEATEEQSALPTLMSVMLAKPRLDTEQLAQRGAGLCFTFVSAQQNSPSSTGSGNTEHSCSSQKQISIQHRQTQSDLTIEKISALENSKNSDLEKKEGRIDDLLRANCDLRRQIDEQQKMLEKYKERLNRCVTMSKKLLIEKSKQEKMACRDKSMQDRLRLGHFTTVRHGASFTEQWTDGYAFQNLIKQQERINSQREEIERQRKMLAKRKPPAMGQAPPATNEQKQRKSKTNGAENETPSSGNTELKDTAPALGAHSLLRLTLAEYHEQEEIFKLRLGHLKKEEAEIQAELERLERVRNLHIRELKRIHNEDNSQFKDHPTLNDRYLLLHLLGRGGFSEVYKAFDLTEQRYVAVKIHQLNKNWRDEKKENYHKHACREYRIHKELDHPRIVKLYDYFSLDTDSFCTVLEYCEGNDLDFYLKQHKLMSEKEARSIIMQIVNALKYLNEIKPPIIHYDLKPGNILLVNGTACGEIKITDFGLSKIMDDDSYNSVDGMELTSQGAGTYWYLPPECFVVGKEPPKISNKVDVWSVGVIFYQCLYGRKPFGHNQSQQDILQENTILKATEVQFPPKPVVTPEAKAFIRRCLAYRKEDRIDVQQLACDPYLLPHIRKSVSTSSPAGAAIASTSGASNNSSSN
Mitogen-activated protein kinase kinase kinase 11, sequence (Q16584 whole entry, looked up): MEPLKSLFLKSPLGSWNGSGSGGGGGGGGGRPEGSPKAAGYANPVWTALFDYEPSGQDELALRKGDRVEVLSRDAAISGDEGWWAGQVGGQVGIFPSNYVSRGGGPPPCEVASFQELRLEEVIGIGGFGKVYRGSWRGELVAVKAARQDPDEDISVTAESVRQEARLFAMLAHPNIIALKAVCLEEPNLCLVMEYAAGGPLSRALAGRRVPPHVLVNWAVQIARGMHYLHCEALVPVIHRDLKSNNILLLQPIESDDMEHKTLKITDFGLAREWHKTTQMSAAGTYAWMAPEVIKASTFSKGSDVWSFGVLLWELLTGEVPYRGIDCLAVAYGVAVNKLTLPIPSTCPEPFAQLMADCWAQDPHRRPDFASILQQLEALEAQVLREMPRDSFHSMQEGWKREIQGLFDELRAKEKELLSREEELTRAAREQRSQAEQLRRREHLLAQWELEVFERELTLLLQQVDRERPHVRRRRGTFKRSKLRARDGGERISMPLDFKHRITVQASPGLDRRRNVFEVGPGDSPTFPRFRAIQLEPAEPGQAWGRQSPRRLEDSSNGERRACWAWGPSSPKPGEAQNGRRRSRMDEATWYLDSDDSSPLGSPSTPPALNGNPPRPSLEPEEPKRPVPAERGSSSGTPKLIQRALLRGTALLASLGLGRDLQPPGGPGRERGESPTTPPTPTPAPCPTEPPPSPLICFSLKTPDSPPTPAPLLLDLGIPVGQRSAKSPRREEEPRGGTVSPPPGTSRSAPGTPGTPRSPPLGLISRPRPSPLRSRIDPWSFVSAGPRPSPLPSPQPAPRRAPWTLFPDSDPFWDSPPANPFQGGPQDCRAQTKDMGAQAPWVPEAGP
Interleukin-1 receptor-associated kinase 4, sequence (Q9NWZ3 whole entry): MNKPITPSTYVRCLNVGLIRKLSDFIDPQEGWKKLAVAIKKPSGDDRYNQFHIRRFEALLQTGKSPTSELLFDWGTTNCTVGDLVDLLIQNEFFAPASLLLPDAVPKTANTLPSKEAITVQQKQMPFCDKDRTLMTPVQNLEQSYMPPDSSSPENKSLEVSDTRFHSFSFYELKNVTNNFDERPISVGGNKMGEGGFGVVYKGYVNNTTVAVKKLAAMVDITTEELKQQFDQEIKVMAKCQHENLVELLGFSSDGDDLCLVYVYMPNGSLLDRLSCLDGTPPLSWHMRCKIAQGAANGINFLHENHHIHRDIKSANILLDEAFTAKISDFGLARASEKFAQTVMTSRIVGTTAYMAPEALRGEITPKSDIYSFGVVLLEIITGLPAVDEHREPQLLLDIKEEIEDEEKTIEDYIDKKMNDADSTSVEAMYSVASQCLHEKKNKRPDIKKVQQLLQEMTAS
Ribosomal protein S6 kinase alpha-1, sequence (Q15418 whole entry, the tested form may be a part): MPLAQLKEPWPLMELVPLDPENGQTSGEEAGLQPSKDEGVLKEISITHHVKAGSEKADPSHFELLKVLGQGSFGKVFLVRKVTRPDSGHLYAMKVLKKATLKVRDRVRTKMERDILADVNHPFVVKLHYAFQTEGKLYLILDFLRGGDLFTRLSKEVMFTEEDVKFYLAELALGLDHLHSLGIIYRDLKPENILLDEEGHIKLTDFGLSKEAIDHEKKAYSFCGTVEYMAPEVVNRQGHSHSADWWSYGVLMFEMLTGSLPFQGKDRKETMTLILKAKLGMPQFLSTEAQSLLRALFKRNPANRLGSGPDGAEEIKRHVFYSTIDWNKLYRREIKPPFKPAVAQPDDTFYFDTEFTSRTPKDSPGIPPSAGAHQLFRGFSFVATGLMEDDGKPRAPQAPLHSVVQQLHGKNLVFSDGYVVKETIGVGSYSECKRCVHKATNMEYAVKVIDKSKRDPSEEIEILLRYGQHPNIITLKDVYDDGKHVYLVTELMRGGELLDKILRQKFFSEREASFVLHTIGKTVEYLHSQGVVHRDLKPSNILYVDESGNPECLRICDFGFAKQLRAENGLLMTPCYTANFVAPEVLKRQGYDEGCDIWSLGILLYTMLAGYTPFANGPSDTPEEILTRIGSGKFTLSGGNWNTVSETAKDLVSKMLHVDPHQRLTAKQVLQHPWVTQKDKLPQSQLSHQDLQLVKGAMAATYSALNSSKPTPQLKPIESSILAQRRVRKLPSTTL
Ribosomal protein S6 kinase alpha-3, sequence (P51812 whole entry, the tested form may be a part): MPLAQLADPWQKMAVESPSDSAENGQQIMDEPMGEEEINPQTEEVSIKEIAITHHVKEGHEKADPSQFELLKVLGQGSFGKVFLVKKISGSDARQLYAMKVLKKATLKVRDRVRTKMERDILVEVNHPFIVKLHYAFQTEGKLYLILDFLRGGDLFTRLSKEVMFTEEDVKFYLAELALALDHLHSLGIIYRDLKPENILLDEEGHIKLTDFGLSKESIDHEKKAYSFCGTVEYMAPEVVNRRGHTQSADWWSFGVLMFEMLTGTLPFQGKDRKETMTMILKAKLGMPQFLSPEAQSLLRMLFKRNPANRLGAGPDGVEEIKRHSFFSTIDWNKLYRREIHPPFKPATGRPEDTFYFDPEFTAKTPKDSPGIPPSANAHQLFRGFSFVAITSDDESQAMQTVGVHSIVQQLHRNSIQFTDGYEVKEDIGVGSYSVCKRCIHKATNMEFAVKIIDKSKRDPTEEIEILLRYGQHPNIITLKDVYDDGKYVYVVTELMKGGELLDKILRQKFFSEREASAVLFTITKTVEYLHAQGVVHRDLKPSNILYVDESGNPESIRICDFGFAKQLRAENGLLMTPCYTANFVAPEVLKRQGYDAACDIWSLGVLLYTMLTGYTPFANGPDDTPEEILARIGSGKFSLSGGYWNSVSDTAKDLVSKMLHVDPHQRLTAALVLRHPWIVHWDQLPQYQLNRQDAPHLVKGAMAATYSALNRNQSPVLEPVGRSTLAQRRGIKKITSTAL
STE20-like serine/threonine-protein kinase, sequence (Q9H2G2 whole entry): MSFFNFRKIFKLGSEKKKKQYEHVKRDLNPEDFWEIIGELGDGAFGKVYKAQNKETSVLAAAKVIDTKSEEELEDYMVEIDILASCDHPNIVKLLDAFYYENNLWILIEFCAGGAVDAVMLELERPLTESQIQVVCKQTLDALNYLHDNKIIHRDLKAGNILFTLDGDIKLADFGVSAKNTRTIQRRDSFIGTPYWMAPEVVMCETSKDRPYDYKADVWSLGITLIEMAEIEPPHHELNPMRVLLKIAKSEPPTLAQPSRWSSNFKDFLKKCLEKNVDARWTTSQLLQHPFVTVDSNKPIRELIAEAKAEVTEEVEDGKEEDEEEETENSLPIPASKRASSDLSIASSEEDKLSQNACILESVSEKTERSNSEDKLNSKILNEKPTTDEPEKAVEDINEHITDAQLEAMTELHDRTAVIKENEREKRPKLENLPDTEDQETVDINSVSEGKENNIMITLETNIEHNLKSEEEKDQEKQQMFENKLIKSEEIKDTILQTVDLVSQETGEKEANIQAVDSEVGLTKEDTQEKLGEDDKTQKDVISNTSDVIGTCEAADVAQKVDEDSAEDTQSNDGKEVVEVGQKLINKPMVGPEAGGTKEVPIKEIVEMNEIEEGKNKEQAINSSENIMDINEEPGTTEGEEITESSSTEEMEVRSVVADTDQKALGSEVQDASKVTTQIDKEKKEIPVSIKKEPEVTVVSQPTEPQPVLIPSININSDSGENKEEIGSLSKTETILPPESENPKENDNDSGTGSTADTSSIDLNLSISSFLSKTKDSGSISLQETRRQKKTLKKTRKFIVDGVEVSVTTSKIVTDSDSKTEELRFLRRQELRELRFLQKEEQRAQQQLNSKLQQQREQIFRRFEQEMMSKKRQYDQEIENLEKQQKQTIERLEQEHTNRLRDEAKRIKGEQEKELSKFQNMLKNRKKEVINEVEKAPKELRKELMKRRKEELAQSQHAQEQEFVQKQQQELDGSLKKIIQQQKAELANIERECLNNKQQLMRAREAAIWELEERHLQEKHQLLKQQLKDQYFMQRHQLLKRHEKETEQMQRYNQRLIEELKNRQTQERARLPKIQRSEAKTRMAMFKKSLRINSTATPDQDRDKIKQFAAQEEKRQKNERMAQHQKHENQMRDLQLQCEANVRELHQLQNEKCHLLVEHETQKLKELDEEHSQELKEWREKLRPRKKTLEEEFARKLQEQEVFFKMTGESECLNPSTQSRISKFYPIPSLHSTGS

A word on the IC50: it is the concentration at which inhibition is half-maximal. One may read the inhibition as the drop in the measured response relative to a control, in per cent. Take `CCOc1cc(N2CCC(O)CC2)ccc1Nc1ncc2c(n1)N(C)c1ccccc1C(=O)N2C`: the IC50 in [1], in [2], in [3] and in assay [4] was above 50 µM in each case. Also, the inhibition is 17% in assay [5]; -8.7% in assay [6]; -5.7% in assay [7]; 7.3% in [8]; 1% in assay [9]; -7.8% in assay [10]. For the same compound, the inhibition was 1.9% in assay [12], 6.9% in assay [13], -9% in assay [14] and 13.6% in assay [15]. Besides, the inhibition at 10 µM in [11] was -11.1%. For the same compound, the inhibition at 2 µM in assay [16] is -29.7%.
